# Measured values: ChEMBL document CHEMBL4616666, “Discovery of SHP2-D26 as a First, Potent, and Effective PROTAC Degrader of SHP2 Protein” (J Med Chem, 2020)
# Active and inactive are the calls of the source. The rule behind the calls is not given here.
# Columns and labels:
# [1] = molecular target: T1, von Hippel-Lindau disease tumor suppressor/Tyrosine-protein phosphatase non-receptor type 11 (Homo sapiens, UniProt Q06124+P40337); test: Protac activity at VHL1/SHP2 in human KYSE520 cells assessed as induction of SHP2 degradation at 0.1 uM measured after 6 hrs by Western blot analysis relative to control; type: cell-based
# Summary of the method: (§1)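 KYSE520 cells in RPMI 1640 + 10% FBS, 37 °C, 5% CO2, were exposed to degrader for 6 h. SHP2 was measured by Western blot and densitometry, with background-subtracted band normalized to net GAPDH band. Values are the average of three independent experiments.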
# Target sequence in this assay (P40337 whole entry partner, one chain of several): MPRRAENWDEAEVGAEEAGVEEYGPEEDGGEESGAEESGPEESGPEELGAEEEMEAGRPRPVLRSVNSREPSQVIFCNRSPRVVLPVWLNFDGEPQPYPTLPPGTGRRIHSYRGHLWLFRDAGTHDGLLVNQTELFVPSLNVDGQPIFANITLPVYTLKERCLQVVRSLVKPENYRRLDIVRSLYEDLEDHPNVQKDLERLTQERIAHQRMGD
# [2] = molecular target: T1, von Hippel-Lindau disease tumor suppressor/Tyrosine-protein phosphatase non-receptor type 11; test: Protac activity at VHL1/SHP2 in human KYSE520 cells assessed as induction of SHP2 degradation at 1 uM measured after 6 hrs by Western blot analysis relative to control; type: cell-based; summary of the method: as §1
# Target sequence in this assay (P40337 whole entry partner, one chain of several): as above
# [3] = molecular target: T1, von Hippel-Lindau disease tumor suppressor/Tyrosine-protein phosphatase non-receptor type 11; test: Protac activity at VHL1/SHP2 in human MV4-11 cells assessed as induction of SHP2 degradation at 0.1 uM measured after 24 hrs by Western blot analysis relative to control; type: cell-based
# Summary of the method: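 MV4;11 cells in IMDM + 10% FBS were exposed to degrader for 24 h. SHP2 was quantified by Western blot densitometry, with background-subtracted band divided by net GAPDH loading-control band. Average of three independent experiments.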
# Target sequence in this assay (P40337 whole entry partner, one chain of several): as above
# [4] = Aqueous solubility of the compound; type: physicochemical; details: buffer
# [5] = molecular target: T1, von Hippel-Lindau disease tumor suppressor/Tyrosine-protein phosphatase non-receptor type 11; test: Protac activity at VHL1/SHP2 in human KYSE520 cells assessed as induction of SHP2 degradation measured after 12 hrs by Western blot analysis; type: cell-based
# Summary of the method: (§2)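 Dose–response: KYSE520 (RPMI 1640) or MV4;11 (IMDM) cells, with 10% FBS, were treated across a concentration range for 12 h. SHP2 was measured by Western blot and densitometry, normalized to GAPDH band density.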
# [6] = molecular target: T1, von Hippel-Lindau disease tumor suppressor/Tyrosine-protein phosphatase non-receptor type 11; test: Protac activity at VHL1/SHP2 in human MV4-11 cells assessed as induction of SHP2 degradation measured after 12 hrs by Western blot analysis; type: cell-based; summary of the method: as §2
# [7] = molecular target: T1, von Hippel-Lindau disease tumor suppressor/Tyrosine-protein phosphatase non-receptor type 11; test: Protac activity at VHL1/SHP2 in human KYSE520 cells assessed as induction of SHP2 degradation at 100 nM measured within 4 hrs by Western blot analysis; type: cell-based
# Summary of the method: (§3)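 Kinetics: cells were seeded overnight in 6-well plates, then given degrader at 100 nM for 2, 4, 8, 12 and 24 h. Harvested cells were lysed in RIPA with protease/phosphatase inhibitors and SHP2 was read by Western blot against GAPDH loading control. KYSE520 were grown in RPMI 1640 and MV4;11 in IMDM, both with 10% FBS.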
# Target sequence in this assay (P40337 whole entry partner, one chain of several): as above
# [8] = molecular target: T1, von Hippel-Lindau disease tumor suppressor/Tyrosine-protein phosphatase non-receptor type 11; test: Protac activity at VHL1/SHP2 in human KYSE520 cells assessed as induction of SHP2 degradation at 100 nM measured after 8 hrs by Western blot analysis relative to control; type: cell-based; summary of the method: as §3
# Target sequence in this assay (P40337 whole entry partner, one chain of several): as above
# [9] = molecular target: T1, von Hippel-Lindau disease tumor suppressor/Tyrosine-protein phosphatase non-receptor type 11; test: Protac activity at VHL1/SHP2 in human MV4-11 cells assessed as induction of SHP2 degradation at 100 nM measured after 4 to 8 hrs by Western blot analysis; type: cell-based; summary of the method: as §3
# Target sequence in this assay (P40337 whole entry partner, one chain of several): as above
# [10] = molecular target: T1, von Hippel-Lindau disease tumor suppressor/Tyrosine-protein phosphatase non-receptor type 11; test: Protac activity at VHL1/SHP2 in human KYSE520 cells assessed as induction of SHP2 degradation at 0.1 uM measured after 3 hrs in presence of VHL-1 ligand by Western blot analysis; type: cell-based
# Summary of the method: (§4)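 KYSE520 cells in RPMI 1640 + 10% FBS were pretreated 1 h with VHL-1 ligand (10 μM), SHP2 inhibitor (10 μM), MLN4924 (0.5 μM) or MG132, then given degrader at 0.1 μM for 3 h. Cells were lysed in RIPA with protease/phosphatase inhibitors and run on 4–12% SDS–PAGE/PVDF Western blot for SHP2, with GAPDH as loading control.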
# [11] = molecular target: T1, von Hippel-Lindau disease tumor suppressor/Tyrosine-protein phosphatase non-receptor type 11; test: Protac activity at VHL1/SHP2 in human KYSE520 cells assessed as induction of SHP2 degradation at 0.1 uM measured after 3 hrs in presence of SHP2 inhibitor by Western blot analysis; type: cell-based; summary of the method: as §4
# [12] = molecular target: T1, von Hippel-Lindau disease tumor suppressor/Tyrosine-protein phosphatase non-receptor type 11; test: Protac activity at VHL1/SHP2 in human KYSE520 cells assessed as induction of SHP2 degradation at 0.1 uM measured after 3 hrs in presence of E1 inhibitor MLN4924 by Western blot analysis; type: cell-based; summary of the method: as §4
# [13] = molecular target: T1, von Hippel-Lindau disease tumor suppressor/Tyrosine-protein phosphatase non-receptor type 11; test: Protac activity at VHL1/SHP2 in human KYSE520 cells assessed as induction of SHP2 degradation at 0.1 uM measured after 3 hrs in presence of proteasome inhibitor MG132 by Western blot analysis; type: cell-based; summary of the method: as §4
# [14] = molecular target: T1, von Hippel-Lindau disease tumor suppressor/Tyrosine-protein phosphatase non-receptor type 11; test: Protac activity at VHL1/SHP2 in human KYSE520 cells assessed as reduction in ERK phosphorylation measured after 48 hrs by Western blot analysis; type: cell-based
# [15] = molecular target: T1, von Hippel-Lindau disease tumor suppressor/Tyrosine-protein phosphatase non-receptor type 11; test: Protac activity at VHL1/SHP2 in human MV4-11 cells assessed as reduction in ERK phosphorylation measured after 48 hrs by Western blot analysis; type: cell-based
# [16] = molecular target: T1, von Hippel-Lindau disease tumor suppressor/Tyrosine-protein phosphatase non-receptor type 11; test: Protac activity at VHL1/SHP2 in human KYSE520 cells assessed as reduction in ERK phosphorylation at 100 nM measured after 48 hrs by Western blot analysis; type: cell-based
# [17] = molecular target: T1, von Hippel-Lindau disease tumor suppressor/Tyrosine-protein phosphatase non-receptor type 11; test: Protac activity at VHL1/SHP2 in human MV4-11 cells assessed as reduction in ERK phosphorylation at 100 nM measured after 48 hrs by Western blot analysis relative to control; type: cell-based; set-up: scale not given: the % may be the effect or the level left
# [18] = molecular target: T2, Tyrosine-protein phosphatase non-receptor type 11 (Homo sapiens) (UniProt Q06124); test: Inhibition of SHP2 in human MV4-11 cells assessed as reduction in ERK phosphorylation at >3000 nM measured after 48 hrs by Western blot analysis relative to control; type: cell-based
# T2 sequence (whole entry): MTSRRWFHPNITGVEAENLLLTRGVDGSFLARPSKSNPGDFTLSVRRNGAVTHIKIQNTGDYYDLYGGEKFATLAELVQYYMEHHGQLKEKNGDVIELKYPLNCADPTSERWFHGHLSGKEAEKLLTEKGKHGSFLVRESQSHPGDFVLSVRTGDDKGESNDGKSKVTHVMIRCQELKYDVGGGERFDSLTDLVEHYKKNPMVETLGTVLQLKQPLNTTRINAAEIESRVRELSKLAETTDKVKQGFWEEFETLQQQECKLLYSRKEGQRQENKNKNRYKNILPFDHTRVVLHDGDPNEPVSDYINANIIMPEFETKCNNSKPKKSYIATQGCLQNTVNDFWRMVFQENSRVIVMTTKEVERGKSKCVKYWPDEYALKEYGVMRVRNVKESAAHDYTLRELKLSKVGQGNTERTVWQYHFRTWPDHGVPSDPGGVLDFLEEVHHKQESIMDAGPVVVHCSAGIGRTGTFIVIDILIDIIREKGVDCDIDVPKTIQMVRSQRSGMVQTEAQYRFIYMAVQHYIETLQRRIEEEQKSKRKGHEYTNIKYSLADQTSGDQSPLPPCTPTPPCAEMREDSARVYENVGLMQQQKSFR
# KYSE-520 cell line [19] = test: Growth inhibition of human KYSE520 cells measured after 4 days by WST8 assay; details: KYSE-520, 96 h
# MV4-11 [20] = test: Growth inhibition of human MV4-11 cells measured after 4 days by WST8 assay; details: MV4-11, 96 h
# KYSE-520 cell line [21] = test: Potency index, ratio of SHP099 IC50 to test compound IC50 for growth inhibition of human KYSE520 cells; type: functional
# MV4-11 [22] = test: Potency index, ratio of SHP099 IC50 to test compound IC50 for growth inhibition of human MV4-11 cells; type: functional
structure (smiles),measurement,setting,value
"Cc1ncsc1-c1ccc([C@H](C)NC(=O)[C@@H]2C[C@@H](O)CN2C(=O)[C@@H](NC(=O)CCCCCCCCN2CCN(C(=O)CCC(=O)Nc3cccc(Sc4ncc(N5CCC(C)(N)CC5)nc4N)c3Cl)CC2)C(C)(C)C)cc1 (single isomer, unassigned)",Activity,[1],> 95%
same,Activity,[2],> 95%
same,Activity,[3],> 95%
same,solubility,[4],Soluble
same,Activity,[5],Dose-dependent effect
same,DC50,[5],6 nM
same,Activity,[6],Dose-dependent effect
same,DC50,[6],2.6 nM
same,Activity,[7],Active
same,Activity,[8],100%
same,Activity,[9],Active
same,Activity,[10],inactive
same,Activity,[11],inactive
same,Activity,[12],inactive
same,Activity,[13],inactive
same,Activity,[14],Dose-dependent effect
same,Activity,[15],Dose-dependent effect
same,Activity,[16],Active
same,Activity,[17],100%
same,inhibition,[18],100%
same,IC50,KYSE-520 cell line [19],660 nM
same,IC50,MV4-11 [20],9.9 nM
same,Ratio IC50,KYSE-520 cell line [21],28
same,Ratio IC50,MV4-11 [22],100
